Assay results: the EternaBench riboswitch data

System: MS2 coat protein
Experiment: apparent Kd, MS2 coat protein; higher = weaker binding; RNA-MaP array; FMN 200 µM where present
How it was run: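 The apparent Kd comes from binding curves fitted cluster by cluster, filtered, and summarised as a median. Those curves followed SNAP-549-labelled MS2 coat protein from 0.7 or 1.5 nM, doubling to 3 µM, on Illumina sequencing-chip clusters where stalled E. coli RNA polymerase had transcribed the designs, without and then with constant ligand. The buffer was 100 mM Tris-HCl pH 7.5, 80 mM KCl, 4 mM MgCl2, BSA, DTT, yeast tRNA and Tween-20, and green signal was normalised to red-channel RNA signal and control-cluster median Fmax.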

[1] = designed as: OFF switch for flavin mononucleotide, no ligand
[2] = ligand present: flavin mononucleotide, designed as: OFF switch for flavin mononucleotide
[3] = designed as: ON switch for flavin mononucleotide, no ligand
[4] = ligand present: flavin mononucleotide, designed as: ON switch for flavin mononucleotide

Row | Sequence | apparent Kd [1] [nM] | apparent Kd [2] [nM] | apparent Kd [3] [nM] | apparent Kd [4] [nM]
1 | AUGGACGCAGGAUAUACAUGAGGAUCACCCAUGUUAGGGUUGUGAGUAGGAAGGGAAGGUAGAAGGGCGAGAGU | 120 | 141 | – | –
2 | AUCGUUAACGAAGGAUAUGGUUACAUGAGGAUCACCCAUGUAUUUUUUGUGAUCUUGUUUAAGUUCCAGAAGGUCGUUAACGUA | 551 | 710 | – | –
3 | CGUUGUUCCGCAGGAUAUGCAUUGGAUUACAAUGCAGAAGGGCGAUUACAUGAGGAUCACCCAUGUGUGGACAAUAAGGAAGAG | – | – | 1490 | 142
4 | GUCAGCUCGUGAGGAUAUACAACACUGCUUCGGCAGUGUAUUAAGUUCACAUGAGGAUCACCCAUGUAGAAGGCACGAGCUGAU | 5.56 | 6.8 | – | –
5 | AUGCUUUAUGUAGGAUAUGCAUACUGUUAGUAUGCAGAAGGACAUGAGGAUCACCCAUGUAUAUUAUUAUUACAUAUCAUACAU | 26 | 311 | – | –
6 | AAAAAGUGAGGAUAUACAUGAGGAUCACCCAUGUAAUAAAAAAAAAGGGUGGAAGAAAGUAGAAGGCACCAAAA | 62.4 | 356 | – | –
7 | UCCUCGUAGUAGAAGGGCGGCCGAAAUCUGCACGCAGGAUAUACAUGAGGAUCACCCAUGUACUGAGCUGAAGAGCACUUGGAA | 11.5 | 29.5 | – | –
8 | ACAACUAAGCAGAAGGCAGUCAUAGCAUUCGUCAUGUAGACAUGAGGAUCACCCAUGUAUAGUGCUGAGGAUAUGCUUGGUUAG | 11.3 | 9.47 | – | –
9 | UGGCCUUUAGGAUAUCGGGUCUUUAACAUGAGGAUCACCCAUGUGGCACUCUCUUGAGAACGAGAAGGAAAACCCG | 23.2 | 23.7 | – | –
10 | UAAAUGUGAGGAUAUCAGGUGUGCUAGCAUACUGGUACAUCUGAGAAGGCACAUGAGGAUCACCCAUGUUCCUU | 16.8 | 52.4 | – | –
11 | AGUGGGUGUGAUAAAUAGUGGAAGUAGGAUAUGGGCUUACAUGAGGAUCACCCAUGUAUACAGCGCCAGAAGGACUGGACUGUA | – | – | 75.3 | 34.6
12 | GAAUACCUAGGAUAUACAUGAGGAUCACCCAUGUCAGUAGACUGGGUAAAGUCUCUCAGUAGAAGGAGGACCCG | 109 | 97.8 | – | –
13 | UUGGACGUCGUAGGAUAUGUAGGAUACUCCUACAUGAGGAUCACCCAUGUUGACAUGGAGGAAGGACAGAAGGACGGUGUCCAU | – | – | 25.8 | 6.46
14 | CCCAAACUUGGGUUUGGUGGUUCAUAGGAUAUGCUUGUACAUGAGGAUCACCCAUGUACUAUUGUGCAGAAGGGUGCAUGGCAA | – | – | 36.7 | 26.5
15 | UCUAUAAGAAAAUAGACGAAGUGGCCAGAAGGUGAAUGCCACAUGAGGAUCACCCAUGUUUCGAUCAAGGAUAUGGUUUCUCAC | – | – | 383 | 99.1
16 | AGAGCGAUAGGAUAUACAUGAGGAUCACCCAUGUUAAAAGUGGAAUCCUUGGACGCAUGUAGAAGGAUUGCGCC | 49.7 | 94.2 | – | –
17 | UAGUGCGUUAGAGGAUAUUCUAAAAUAAAAUAAAAGACAUGAGGAUCACCCAUGUAUGUACAUGGGAAGAAGGCUGAUGUGCUA | – | – | 438 | 51.4
18 | CAAAGUGGAGGAUAUACAUGAGGAUCACCCAUGUAAGGACAAUAAAUAAGAAGAAGAAGUAGAAGGCCACUCAA | 31.1 | 41.6 | – | –
19 | CGAUGUUAUGCAGGAUAUCUCUCUUGAUUGAGGAGAGAAGGGCAUAGGGAGACAUACGCCUUAUUACAUGAGGAUCACCCAUGU | 9.47 | 7.85 | – | –
20 | CCGAGCUUGGCAGGAUAUAGACUCGAAGUUGAUCCCGCCGGUGGAGACAUGAGGAUCACCCAUGUCUAGAAGGGCCAGUCGAAA | 11.7 | 36 | – | –
21 | AUAUGUUAUUAGGAUAUUAAUGCGCGGUCGCAUUAAGAAGGAGUGACAUGAGGAUCACCCAUGUACCACGCUCA | 24.3 | 23.3 | – | –
22 | AAAAAACAUGAGGAUCACCCAUGUCUUUUGACAUGAGGAUAUGUACAGACUUCGGUCUGUACAGAAGGCAUGUAAA | – | – | 511 | 34.7
23 | GGAGCAACAUGAGGAUCACCCAUGUAGGAUAUCGCUAUUGUAAUCAUGAAACAUGAUUACAAUAGCGAGAAGGACAUAUGCUGG | 24.9 | 27.3 | – | –
24 | UCUUAAUUGAUCCUAUUUACCAACAUGAGGAUCACCCAUGUGCAGGAUAUGCUAAAGAUAGAUAAGCAGAAGGGCAUUUACCGC | 213 | 484 | – | –

Row | Sequence | apparent Kd [1] [nM] | apparent Kd [2] [nM] | apparent Kd [3] [nM] | apparent Kd [4] [nM]
25 | UAUUGACAAGGAUAUUUGCGUAGUAACAUGAGGAUCACCCAUGUGAUACUAUGGAGCUCGAAAGAAGGUGUGCGAG | 20.5 | 22.8 | – | –
26 | GCAAUCGAGGGAGGAUAUUGUGAGAUGGUGACAUGAGGAUCACCCAUGUGACGAGAAGGCCCAGUGCGCCCGCUUAACUGCUGA | 37.4 | 210 | – | –
27 | GCUAUAGAUGUAGGAUAUCAUAUAGAAGCUAUGUGAGAAGGACAUGAGGAUCACCCAUGUCAAUGGAUGGAGAGAAGUUAUGGC | 75.3 | 104 | – | –
28 | AGUACUACAGGAUAUACAUGAGUGAUACUCAUAUCCCUACUACAUGAGGAUCACCCAUGUAGAAGGGUAGUACA | 11.7 | 10.1 | – | –
29 | CAAUUGGCACAGAAGGGUGACAUGAGGAUCACCCAUGUAGCGUGGUACUCAGGAGGAACCACGCCACAGGAUAUGUGCCGGCAC | – | – | 44.5 | 123
30 | AAAUAACAUGUAGGAUAUCCAGCAUUGACCAUCGGAGAAGGACAUGAGGAUCACCCAUGUACCGAUACAAUGGAAUAAGGGAAU | 16 | 17.9 | – | –
31 | AAUGUGUGUCGAGGAUAUAUUAUAUGACAACAAACACAUACAUGAGGAUCACCCAUGUCCCAUGUAUAGAAGGCGAUGUGUGUG | – | – | 130 | 174
32 | UGGAUCAUCGGAGGAUAUCAUGUAUAUACAUGAGGAUCACCCAUGUCGAUGGAGACAUCGGAGAUUGAGAAGGCCGAUGAUCCU | – | – | 910 | 30.5
33 | GAGUGCUUAGGAUAUACAUGAGGAUCACCCAUGUGCUUCAGCUAGGAGACUAGCAUUGGUAGAAGGAAGUACUC | 14.5 | 48.6 | – | –
34 | CGCAUCUCUACAAUUCCUUCACAUGAGGAUCACCCAUGUAGGGAGGAUAUGCAAGCUUAUUGGCGGCAGAAGGCCCUGCAAUGG | 142 | 127 | – | –
35 | AAAUCAGCAGGAUAUACGAUUUUAUGCUAGAUAGAGGGACCACAUGAGGAUCACCCAUGUAGAAGGGCUAGAUA | 24.6 | 26.4 | – | –
36 | UAACCAGUCCAGAAGGUGACGUCUGAAACUAGUCAAGGAUAUGGGUUGGUCCACGGUCGGCUACAUGAGGAUCACCCAUGUACC | – | – | 32.8 | 8.33
37 | UUACUAUUGGAGAAGGGUCGAUCAUAUAGAAUGACAGGAUAUCCAACAUGAGGAUCACCCAUGUUUCACCCAUAUGAGGAUCAC | 102 | 31 | – | –
38 | UUGGACGUCGUAGGAUAUGUAGGAUAUUCCUACAUGAGGAUCACCCAUGUUGACAUGGAAGGAGGACAGAAGGACGAUGUCCAU | – | – | 524 | 23.3
39 | GAUUAACAUGAGGAUCACCCAUGUGUGAAUAUGGGAGGAUAUACGUGGACCGUAGUCCGCGUAGAAGGCCUAAUUG | – | – | 279 | 46.1
40 | GGUUGUGUGUAAGGAUAUGCAUCACUGAGAAAUUUAGUGAGGAAGAUCACAUGAGGAUCACCCAUGUAGAAGGUACACACGUGG | 10.7 | 50.1 | – | –
41 | AGCUAGUACCGAGGAUAUACAUACAUGAGGAUCACCCAUGUAUACAUGAACAAUUGAGACUACAUGUAGAAGGCGGUACUAGCA | – | – | 49.9 | 18.6
42 | ACGUUACAUGAGGAUCACCCAUGUGAGGAUAUGGUGCGGUAGUGUCCUGUCGCGUACUCCAGAAGGCGCGGGUG | 204 | 147 | – | –
43 | AUGAGAAAAGCAGGAUAUCUAUUGUCUCAGAAACAUGAGGAUCACCCAUGUAGAGAAGGGCUAAGACUGACUCUUCGGAGUUGA | 10.6 | 9.46 | – | –
44 | CUUUUAUAAUAGAAGGUAGACUUUAAGUGGAUCACCCAUGUGUUGGUACUAAGGAUAUGUAGUAACAUGAGGAUCACCCAUGUU | – | – | 20.5 | 16.9
45 | UUCAAGUUGCGAGGAUAUCGUGUUAACAUGAGGAUCACCCAUGUAAAGGUUUAUUAAUUAAUCUUCGAGAAGGCGCUUAAUGUA | – | – | 29.3 | 19.5
46 | AUGCUGUCAGGAUAUCGUUAAUUUAGUUGUUUGUAUUAGUUCGAGAAGGGACAUGAGGAUCACCCAUGUAUGUA | 30.6 | 54.8 | – | –
47 | AGAAACUACGAGAAGGACAUAUGAUUAAGACUAAACAUGAGGAUCACCCAUGUAGGAUAUCGUAGUUUCAGGAUCGUGAGAUCA | 7.27 | 20.1 | – | –
48 | GGUUUGCGGCAGGAUAUCCAUCCGCGGUGUGGUGGAGAAGGGCUGACAUGAGGAUCACCCAUGUGCGUCCUGUU | 25.1 | 30.5 | – | –
